# Screens deposited in PubChem by Broad Institute.
# IDH1 mut inh = blocks human IDH1 R132H reductase activity; O75874; diaphorase/resazurin fluorescence, 60 min; inhibition, % at 10 µM; 70,000 compounds, 0.18% hits; AID 624101; in the data active means inhibition above about 34%
# KDM4C inh = inhibitors of human demethylase GASC-1 KDM4C; Q9H3R0; GST-KDM4C 2-372, H3K9me3 peptide, LANCE TR-FRET; inhibition, % at 12.5 µM; 96,000 compounds, 0.15% hits; AID 720574;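 active means mean replicate inhibition above about 25%, with at least 55% of replicates also reaching it, limit read from the data, passing the limit was not always enough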
# Target sequence (Q9H3R0 2-372 limits assumed): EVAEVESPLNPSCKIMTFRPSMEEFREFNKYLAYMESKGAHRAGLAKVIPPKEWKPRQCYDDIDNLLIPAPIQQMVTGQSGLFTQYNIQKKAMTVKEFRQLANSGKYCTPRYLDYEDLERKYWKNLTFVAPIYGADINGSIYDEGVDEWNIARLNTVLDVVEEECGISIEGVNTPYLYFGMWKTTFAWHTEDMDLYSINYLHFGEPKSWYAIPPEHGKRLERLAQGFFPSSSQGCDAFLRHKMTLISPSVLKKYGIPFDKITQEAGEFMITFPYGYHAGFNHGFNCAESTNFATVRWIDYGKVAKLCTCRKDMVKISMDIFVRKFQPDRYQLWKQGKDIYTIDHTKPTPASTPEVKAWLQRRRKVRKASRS
#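 material = GST-tagged GASC-1 (JMJD2C) catalytic fragment, aa 2-372 | amount = enzyme final amount 10 nM | medium = HEPES buffer, pH 7.5, plus ascorbate | also added = H3K9me3 peptide substrate, Fe(II), 2-oxoglutarate | dosing = single dose | times = 30 min demethylation and 1 h detection at room temperature | detection = LANCE TR-FRET | read-out basis = Fall in 671/618 emission ratio as inhibition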
# Tcruzi prolif = inhibitors of T. cruzi proliferation | inhibition, % at 8.34 µM | T. cruzi beta-gal in NIH3T3, GalScreen luminescence, 90 h | 77,000 compounds, 5.9% hits;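 active means mean inhibition above about 93%, with at least 55% of replicates each passing it, limit read from the data, passing the limit was not always enough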
# Hits are given with their value; - = inactive; . = no result given. The entries come from a sample that favours hits as a whole.
SMILES,IDH1 mut inh,KDM4C inh,Tcruzi prolif
CNC[C@@H]1OCCCC[C@H](C)Oc2ccc(NC(=O)Cc3ccccc3)cc2C(=O)N([C@H](C)CO)C[C@@H]1C,-,-,-
CCc1cccc(-n2c(-c3ccco3)nc3c(cnn3-c3ccccc3Cl)c2=O)c1,46,.,.
O=C(Nc1ccc(NS(=O)(=O)c2cccc(C(=O)Nc3ccc(Br)cc3)c2)cc1)c1ccccc1,-,.,.
C[C@@H]1CCCCO[C@@H](CN(C)S(=O)(=O)c2cccs2)[C@@H](C)CN([C@H](C)CO)C(=O)c2cc(NC(=O)Nc3cccc4ccccc34)ccc2O1,.,-,-
C[C@@H]1CCCCO[C@@H](CN(C)S(=O)(=O)c2ccc(Cl)cc2)[C@@H](C)CN([C@H](C)CO)C(=O)c2cc(NC(=O)Nc3ccccc3)ccc2O1,-,-,-
O=C(O)C(c1ccccc1)N1C(=O)/C(=C/c2ccncc2)SC1=S (stereo not given),66,.,.
CN1C(=O)c2cc(NC(=O)c3cccc(F)c3)ccc2OC[C@@H]2O[C@@H](CC(=O)NCc3ccccc3)CC[C@H]21,.,-,-
O=C(C[C@@H]1CC[C@@H]2[C@H](COC[C@@H](O)CN2Cc2cccc(Cl)c2)O1)Nc1nccs1,.,-,-
CN(C)c1ccc2c(c1)[C@@H]1C[C@H](CC(=O)N3CCCCC3)O[C@H](CO)[C@@H]1O2,.,46,.
C[C@H]1CN([C@@H](C)CO)C(=O)c2cc(-c3ccccc3)cnc2O[C@H]1CN(C)C(=O)c1cccc(F)c1,-,-,-
CN1C(=O)c2cc(NC(=O)Nc3ccccc3Cl)ccc2OC[C@H]2O[C@@H](CC(=O)O)CC[C@@H]21,.,49,-
O=C(c1ccc(F)cc1)N1C[C@H]2[C@@H](c3ccccc31)[C@@H](CO)N2Cc1ccc2c(c1)OCO2,.,-,-
Cc1nn(C(C)C(=O)Nc2cc(C(F)(F)F)ccc2Cl)c(C)c1[N+](=O)[O-] (stereo not given),-,.,.
CC(C)(O)C#Cc1ccc([C@@H]2[C@H]3CN(C(=O)c4cccc(F)c4)CCCCN3[C@H]2CO)cc1,.,-,-
CN(C)c1ccc2c(c1)[C@H]1C[C@H](CC(=O)N3CCCCC3)O[C@@H](CO)[C@H]1O2,.,30,.
COC(=O)C[C@H]1C[C@H]2c3cc(N(C)C)ccc3O[C@H]2[C@@H](CO)O1,-,36,-
COc1ccccc1C(=O)N1C[C@H]2[C@@H](c3ccccc31)[C@H](CO)N2Cc1ccc(F)cc1,.,-,-
Cc1ccc(S(=O)(=O)N(C)C[C@@H]2OCCCC[C@H](C)Oc3ccc(NS(=O)(=O)c4ccccc4)cc3C(=O)N([C@@H](C)CO)C[C@@H]2C)cc1,-,-,110
Cc1ccc(-n2c(SCC(=O)Nc3ccccc3-c3ccccc3)nc3ccccc3c2=O)cc1,-,.,.
C[C@H]1CN([C@@H](C)CO)S(=O)(=O)c2ccc(-c3cncnc3)cc2O[C@@H]1CN(C)C(=O)C1CCCCC1,.,35,.
CCCC(=O)Nc1nc2c(ncn2C2O[C@H]3COP(=O)(O)O[C@@H]3[C@@H]2OC(=O)CCC)c(=O)[nH]1 (stereo not given in full),-,.,.
CC(C)C#Cc1ccc([C@H]2[C@@H](CO)N(C(=O)c3cccc(F)c3)[C@H]2C#N)cc1,.,-,-
CN(C)c1ccc2c(c1)[C@H]1C[C@H](CC(=O)N3CCCCC3)O[C@H](CO)[C@H]1O2,.,31,.
C[C@H](CO)N1C[C@H](C)[C@H](CN(C)C(=O)Nc2ccccc2)OCCCC[C@H](C)Oc2ccc(NC(=O)Nc3ccc(C(F)(F)F)cc3)cc2C1=O,-,-,.
C[C@@H]1CCCCO[C@H](CN(C)C(=O)CCC(F)(F)F)[C@H](C)CN([C@@H](C)CO)C(=O)c2cc(NS(=O)(=O)c3ccccc3)ccc2O1,91,-,-
SMILES,IDH1 mut inh,KDM4C inh,Tcruzi prolif
COc1cccc(-c2cnc3c(c2)C(=O)N([C@@H](C)CO)C[C@@H](C)[C@@H](CN(C)CC2CC2)O3)c1,-,-,-
COc1cccc(S(=O)(=O)N(C)C[C@@H]2Oc3ncc(C#CCC(C)C)cc3C(=O)N([C@H](C)CO)C[C@@H]2C)c1,.,-,-
COc1ccc(NC(=O)N(C)C[C@@H]2Oc3ccc(NC(=O)CCC(F)(F)F)cc3CC(=O)N([C@@H](C)CO)C[C@H]2C)cc1,-,-,-
O=S(=O)(NC1CCN(Cc2ccc(OCCO)cc2)CC1)c1cc(Cl)ccc1Cl,37,.,.
COCC(=O)N1C[C@@H](C)[C@@H](OC)CN(C)C(=O)c2ccc(NC(=O)c3ccccc3)cc2OC[C@H]1C,-,-,-
CCCC#Cc1ccc([C@H]2[C@H]3CN(Cc4cccnc4)CCCCN3[C@H]2CO)cc1,.,-,-
COc1ccccc1-c1ccc2c(c1)O[C@@H](CN(C)C(=O)c1ccncc1)[C@H](C)CN([C@@H](C)CO)S2(=O)=O,36,32,-
C[C@H]1CN([C@@H](C)CO)S(=O)(=O)c2ccc(C#Cc3ccccc3F)cc2O[C@H]1CN(C)C(=O)Cc1ccncc1,.,-,.
Cc1ccc(S(=O)(=O)Nc2cccc3c2O[C@@H](CN(C)C(=O)Nc2ccc(F)cc2)[C@@H](C)CN([C@H](C)CO)C3=O)cc1,-,-,-
C/C=C/c1ccc2c(c1)O[C@H](CN(C)CCC)[C@H](C)CN([C@H](C)CO)S2(=O)=O,84,43,-
CO[C@@H]1CN(C)C(=O)c2cc(NC(=O)C3CCC3)ccc2OC[C@H](C)N(Cc2nccs2)C[C@@H]1C,-,-,-
C[C@H]1CN([C@@H](C)CO)S(=O)(=O)c2ccc(/C=C/c3ccccc3)cc2O[C@H]1CN(C)C(=O)c1ccccc1,-,-,125
COc1cccc(NC(=O)N(C)C[C@H]2Oc3cc(C#Cc4ccccc4)ccc3S(=O)(=O)N([C@@H](C)CO)C[C@@H]2C)c1,.,-,121
Cc1ccccc1-c1ccc([C@H]2[C@H]3CN(S(C)(=O)=O)CCCCN3[C@H]2CO)cc1,.,-,-
NC(=O)c1cc(-c2ccccc2)sc1NC(=O)Cn1cnc2scc(-c3ccccc3)c2c1=O,-,.,.
CC(C)NC(=O)Nc1ccc2c(c1)C(=O)N([C@H](C)CO)C[C@@H](C)[C@@H](CN(C)C(=O)C1CCCCC1)OCCCC[C@H](C)O2,.,-,-
COc1ccc(S(=O)(=O)N(C)C[C@@H]2OCCCC[C@H](C)Oc3ccc(NS(=O)(=O)c4ccc(C)cc4)cc3C(=O)N([C@H](C)CO)C[C@@H]2C)cc1,.,-,113
C[C@@H]1CN([C@@H](C)CO)C(=O)CCCn2cc(nn2)CO[C@H]1CN(C)Cc1ccc(C(F)(F)F)cc1,-,-,-
C[C@H](CO)N1C[C@H](C)[C@H](CN(C)S(=O)(=O)c2ccccc2)Oc2ccc(NC(=O)Nc3ccc(C(F)(F)F)cc3)cc2C1=O,-,-,-
CS(=O)(=O)N(CC(=O)Nc1ccccc1Sc1ccccc1)c1ccc(Cl)c(Cl)c1,-,.,.
CN1C(=O)c2cc(NC(=O)c3ccc(C(F)(F)F)cc3)ccc2OC[C@H]2O[C@H](CC(=O)NC3Cc4ccccc4C3)CC[C@H]21,.,-,-
Cc1ccc(S(=O)(=O)N(C)C[C@@H]2OCCCC[C@@H](C)Oc3ccc(NC(=O)Nc4ccc(F)cc4)cc3C(=O)N([C@@H](C)CO)C[C@H]2C)cc1,-,-,.
O=C1Oc2cc(O)cc(O)c2[C@@H](c2ccc(O)cc2)[C@H]1[C@H]1C(=O)Oc2cc(O)cc(O)c2[C@H]1c1ccc(O)cc1,52,.,.
C[C@H](CO)N1C[C@H](C)[C@H](CN(C)Cc2ccccc2)Oc2ccc(NC(=O)Nc3cccc4ccccc34)cc2CC1=O,.,-,-
